According to ChEMBL document CHEMBL1687902, “Discovery of potent inhibitors of soluble epoxide hydrolase by combinatorial library design and structure-based virtual screening” (J Med Chem, 2011):

Assays:
[1] = Inhibition of chimeric mouse-human sEH assessed as 6,8-difluoro-4-methylumbelliferyl trans-2,3-epoxy-3-phenylpropylcarbonate hydrolysis preincubated for 10 mins before addition of substrate by fluorometric assay
[2] = system: soluble epoxide hydrolase (Chlorocebus aethiops); experiment: Inhibition of native sEH in african green monkey COS7 cells assessed as 11,12-epoxyeicosatrienoic acid hydrolysis preincubated for 1 hr before substrate addition measured after 2 hrs by LC/MS/MS; conditions: cos-7
[3] = Metabolic stability in human liver microsomes assessed as compound remaining after 30 mins; format: ADME, Microsome; conditions: read-out: Stability
Summary of the method: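 Pooled human liver microsomes, compound at 1 μM in 100 mM phosphate buffer pH 7.4. NADP+ regenerating system (1 mM NADP+, 5 mM isocitric acid, 1 U/mL isocitric dehydrogenase) with 1 mM MgCl2. Read-out is percent parent remaining after 30 min incubation.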

In the case of `CC(=O)c1ccc(N2CCC(CC(=O)Nc3nc4c(C)cccc4o3)CC2)cc1`, the IC50 [1] is reported as 109 nM.
`CC(C)(C)OC(=O)N1CCC(CC(=O)Nc2nc3ccccc3o2)CC1` showed an IC50 [2] of 10.3 nM, an IC50 [1] of 94.3 nM and a remaining at 0.5 h [3] of 83%.
In the case of `CC(C)(C)OC(=O)N1CCC(CC(=O)Nc2nc3cc(Cl)ccc3o2)CC1`, the IC50 [2] is reported as 1.54 nM, the IC50 [1] is reported as 6.92 nM and the remaining at 0.5 h [3] is reported as 43%.
`Cc1ccc2oc(NC(=O)CC3CCN(C(=O)OC(C)(C)C)CC3)nc2c1` showed an IC50 [2] of 0.486 nM, an IC50 [1] of 11.4 nM and a remaining at 0.5 h [3] of 6%.
Molecule `Cc1cc(C)c2oc(NC(=O)CC3CCN(C(=O)OC(C)(C)C)CC3)nc2c1` has an IC50 [2] of 4.38 nM, an IC50 [1] of 73 nM and a remaining at 0.5 h [3] of 22%.
With `Cc1cccc2oc(NC(=O)CC3CCN(C(=O)OC(C)(C)C)CC3)nc12` the IC50 [1] was 272 nM.
`Cc1ccc2nc(NC(=O)CC3CCN(C(=O)OC(C)(C)C)CC3)oc2c1` showed an IC50 [1] of 202 nM.
`CC(=O)c1ccc(N2CCC(CC(=O)Nc3nc4ccccc4o3)CC2)cc1` gave an IC50 [2] of 22 nM, an IC50 [1] of 19.4 nM and a remaining at 0.5 h [3] of 62%.
`CC(=O)c1ccc(N2CCC(CC(=O)Nc3nc4cc(Cl)ccc4o3)CC2)cc1` showed an IC50 [2] of 4.68 nM, an IC50 [1] of 3.58 nM and a remaining at 0.5 h [3] of 45%.
In the case of `CC(=O)c1ccc(N2CCC(CC(=O)Nc3nc4cc(C)ccc4o3)CC2)cc1`, the IC50 [2] is reported as 5.76 nM, the IC50 [1] is reported as 3.61 nM and the remaining at 0.5 h [3] is reported as 53%.
Work on `CC(=O)c1ccc(N2CCC(CC(=O)Nc3nc4cc(C)cc(C)c4o3)CC2)cc1` yielded an IC50 [2] of 1.42 nM, an IC50 [1] of 46.5 nM and a remaining at 0.5 h [3] of 22%.
With `CC(=O)c1ccc(N2CCC(CC(=O)Nc3nc4ccc(C)cc4o3)CC2)cc1` the IC50 [1] was 184 nM.
